This data set in a line: Toxicity liver stage against HepG2, at 10uM. Type of data set: cell-based. Set-up: test concentration 10 uM, cell line HepG2-A16-CD81EGFP. Particulars: human, HepG2-A16-CD81EGFP cells; read-out: INHIBITION
In a few lines:
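Uninfected HepG2-A16-CD81EGFP cells, 3 × 10^3 per well, 1536-well, plated on prespotted compound at 10 μM final, parasite-free screening media added to match infected plates; puromycin 10 μM positive, DMSO 0.5% negative; run in parallel with 48 h PbLuc assay at 37 °C, 5% CO2; viability by CellTiter-Glo luminescence, normalized to controls.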
Take `CC(C)COC(C)C(=O)NCCNS(C)(=O)=O` (configuration not stated): the cytotoxicity at 10 µM is -5.26%. The value for `O=C(CSc1nncs1)N1CCN(Cc2ccc(Cl)s2)CC1` was -4.14%; that for `CN(C)C(=O)c1cc2ncc(C(=O)NC3CC3)cc2n1C` was -0.931%; that for `N#CCCN(CC1CCCO1)C(=O)c1ccc2nonc2c1` (configuration not stated) was 1.35%. As to `CC[S+](CC)[c-]1c(=O)[nH]c(=O)n(Cc2ccc(F)cc2)c1=O`, the cytotoxicity at 10 µM worked out at 4.12%. The value for `O=C1CCC2(CCCN(C(=O)Cc3ccccc3)C2)N1` (configuration not stated) was 8.18%. For the molecule `O=C(NC1CC1)N1C[C@H]2CN(c3ccccc3)C(=O)[C@H]2C1`, the cytotoxicity at 10 µM was -1.13%. Turning to `Cc1nc(-c2cc(C(=O)NCC(C)(C)CO)c3ccccn23)cs1`, the cytotoxicity at 10 µM was found to be 6.1%. As for `COc1cc(N2C[C@@H]3COC[C@]3(C(=O)NCc3ccccn3)C2)ncn1`, the figure is 7.55%; as for `CC(C)N(C)Cc1noc2c1CN(C(=O)c1cnccn1)CC2`, 4.44%. The value for `Cc1cc(CN2C[C@H]3CCC[C@@]3(COCC(=O)N3CCCC3)C2)no1` was 8.31%.

On to `CN(C)Cc1cc(=O)n2c(n1)CN(CC1CC1)CCC2`, for which the cytotoxicity at 10 µM was 5.71%. The value for `CCO[C@@H]1CC[C@H]2[C@H]1OCCN2S(=O)(=O)C1CC1` was 5.64%; that for `Cc1ccc(Cn2c(=O)[nH]c3csnc3c2=O)cc1` was 2.93%.

`O=C(NCCN1CCNCC1)c1c(O)c2ccccc2[nH]c1=O`: the cytotoxicity at 10 µM came to 21%.

With `Cc1ccc(C(=O)Nc2nn[nH]n2)s1`, the cytotoxicity at 10 µM is -0.246%. The value for `CN1CC(Oc2ccccc2)=NC(SCC(=O)c2ccccc2)=N1` was -6.17%; that for `Cc1nc(N2CCCCC2)ncc1-c1cc(O)[nH]n1` was 2.76%. As for `COc1ccc2c(c1)CC(C1CCOCC1)N(C(=O)c1ccn(C)n1)C2` (configuration not stated), the figure is 1.78%; as for `CC(C)c1cc(C(=O)N2CCC3(CCc4ccccc4C(=O)N3)C2)no1` (configuration not stated), 6.83%. As for `CCc1nccn1CCC(=O)N1CCCC1c1cncc(NC)n1` (configuration not stated), the figure is 3.53%; as for `O=c1[nH]cc(N2CCCCC2)c(=O)[nH]1`, 5.55%; as for `Cc1ccsc1CN(CCCN(C)C)Cc1ccccn1`, -4.11%. Regarding `CCc1nnc2n1CCN(C(C(=O)NC1CC1)c1ccc(F)cc1)C2` (configuration not stated), the cytotoxicity at 10 µM is 2.16%. The value for `FC(F)(F)c1nc(NC2CCc3ncnn3C2)c2ccccc2n1` (configuration not stated) was -2.99%. The value for `Cc1ccc(S(=O)(=O)Nc2cccnc2O)cc1C` was 3.33%. The value for `COc1cccc(CNC(=O)CCOc2ccccc2C)c1` was -1.2%. On to `CCNc1cc2c(nn1)CCN(C(=O)Cc1ccc3c(c1)CCO3)C2`, for which the cytotoxicity at 10 µM was determined as 1.42%. The value for `COCc1cccc(C(=O)N2CCCC2)c1` was -1.7%. The value for `O=C(c1ccc(SC(F)F)cc1)N1CCOCC1c1ncon1` (configuration not stated) was 4.79%. The value for `CC(=O)NCCCSC1CCN(c2ccccc2F)C1=O` (configuration not stated) was -2.45%; that for `Cc1ccnc(C(NC(=O)c2ccc(O)nc2C)C2CC2)n1` (configuration not stated) was -5.3%.

As to `Cc1nnc(NC(=O)NCC(C)N2CCOCC2)s1` (configuration not stated), the cytotoxicity at 10 µM is -10.6%. As for `CC(C)C(C)(C#N)NC(=O)Cn1cc(C(N)=O)c(-c2ccccc2)n1` (configuration not stated), the figure is -8.82%; as for `CC(NCC1CCN(CCO)CC1)c1ccc(OC(F)(F)F)cc1` (configuration not stated), -15.1%. As for `CCC(=O)N1CCCN(Cc2cc(F)cc(Br)c2)CC1`, the figure is 10.3%; as for `CC(=O)c1csc(-c2csc(Cn3ccc(=O)[nH]c3=O)n2)c1`, 5.39%; as for `CCC(=O)NC1CCCN(Cn2nc(C(C)(C)C)ccc2=O)C1` (configuration not stated), -1.69%. The value for `CCc1nnc(C(C)N2CCc3cncnc3C2)o1` (configuration not stated) was 7.49%.

For `CCC(C)CS(=O)(=O)NC(=O)C1CC1` (configuration not stated), the cytotoxicity at 10 µM is -4.69%. The value for `Cc1cccc(C2(CNC(=O)C(C)S(C)(=O)=O)CCCC2)c1` (configuration not stated) was -2.76%; that for `Cc1csc(CNC(=O)NCC2(c3ccc4c(c3)OCO4)CC2)n1` was 0.0902%; that for `Cc1cc(CN2CCN(c3ccnc(-c4ccccc4)n3)CC2)no1` was -8.92%. As for `CCC(=O)N1CCC(NC(=O)c2cccc(-n3ccnc3)c2)C1` (configuration not stated), the cytotoxicity at 10 µM was determined as 8.96%. As for `Cc1cc(CNC(=O)N2CCc3ccccc3C2CO)c(C)o1` (configuration not stated), the figure is 7.44%; as for `O=C(NCCN1CCOCC1)NCc1ncc(-c2ccccc2)o1`, 1.26%. On to `COc1cc(CNC(=O)NCCCF)cc(Br)c1OC`, for which the cytotoxicity at 10 µM came out at 11.4%.

For the molecule `CCn1cc(C(=O)NC2CCN(S(C)(=O)=O)CC2)c2ccccc21`, the cytotoxicity at 10 µM amounted to 0.95%.

Turning to `Cn1cc(NC(=O)Cn2c(CS(C)(=O)=O)nc3ccccc32)cn1`, the cytotoxicity at 10 µM stood at 1.31%. The value for `COc1ccc(C2CCCN2C(=O)CCNc2ncccn2)cc1` (configuration not stated) was -13.9%; that for `O=C(C1CCOC1)N1CCC2(CC1)Cc1ccccc1CNC2=O` (configuration not stated) was -113%.

For the molecule `CCOc1ccccc1CC(=O)N1C[C@H](C2CC2)[C@@H](N)C1`, the cytotoxicity at 10 µM was -2.45%. For the molecule `CCn1nc(CC(C)C)cc1C(=O)N1CCC2(CC1)[C@H](O)C[C@@H]2O`, the cytotoxicity at 10 µM was -7.2%.

Turning to `CC(C)CC(=O)N1CCc2ccc(S(=O)(=O)N3CCN(C)CC3)cc2C1`, the cytotoxicity at 10 µM was -15.3%.

For the molecule `O=C(NCCn1cc(Cl)cn1)C1CCN(C(=O)C2CC2)CC1`, the cytotoxicity at 10 µM was -50.5%. The value for `NC1CCN(S(=O)(=O)c2ccc(C(=O)N3CCSCC3)cc2)C1` (configuration not stated) was 7.1%; that for `CN(CC1COc2ccccc2O1)C(=O)c1ccc(-c2cn[nH]c2)nc1` (configuration not stated) was 5.37%.

On to `O=C(c1coc(COc2ccccc2F)n1)N1CCC[C@H]1CO`, for which the cytotoxicity at 10 µM was determined as 0.835%. As for `CN(CC1(CO)CCCC1)[C@@H]1c2ccccc2C2(CCNCC2)[C@H]1O`, the figure is 1.44%. The value for `COCCc1noc(CN(C)C(=O)C(C)N2CCc3ccccc3C2)n1` (configuration not stated) was -0.262%. The value for `CCN1CC2(CCC1=O)CCN(CCc1nccn1C)CC2` was 4.65%. Regarding `Cc1cc(C)cc(N2CCN(Cc3cccc(CCN)c3)CC2=O)c1`, the cytotoxicity at 10 µM was determined as 3.32%.

Take `Cc1cnc(NCc2ccncc2)nc1-c1cnn(C)c1`: the cytotoxicity at 10 µM amounted to 15.4%.

`Cc1cnccc1-n1nc(C(C)C)nc1CCN(C)S(C)(=O)=O`: the cytotoxicity at 10 µM is -4.05%. As for `CCn1c(N)nc2cc(C(=O)NCc3ccccc3Cl)cnc21`, the figure is -14.1%; as for `Fc1ccccc1C1NCCc2cc3c(cc21)OCCO3` (configuration not stated), -10.2%. In the case of `Cc1cnn(CC2CCCN2Cc2nnc(C3CC3)o2)c1` (configuration not stated), the cytotoxicity at 10 µM is -21.7%. Turning to `COc1c(CNCc2cccc(Cn3cccn3)c2)c(C)nn1C`, the cytotoxicity at 10 µM stood at 1.33%. The value for `O=C(Nc1ccc(OC2CCCC2)cc1)C1CCCN1c1nccs1` (configuration not stated) was -10.2%; that for `O=C(Nc1ncn(CC(=O)N2CCCCCC2)n1)C1CCCC1` was -11.2%; that for `CC(C(=O)NCc1ccc(N2CCN(C)CC2)nc1)n1cccn1` (configuration not stated) was -9.51%. As for `CCOc1ccc(C#N)cc1NCC(=O)NC(=O)NC`, the figure is -8.35%; as for `O=C(c1ccc(-n2ccnc2)cc1)N1CCCC(n2ccnc2)C1` (configuration not stated), -21.1%; as for `CCN(CC1CCCO1)C(=O)Nc1cc(C(N)=O)ccc1OC` (configuration not stated), -7.33%. With `Cc1cc(CN2CCOC(CNc3cccnn3)C2)on1` (configuration not stated), the cytotoxicity at 10 µM is -13.8%. As for `Cc1csc(N2CCN(C(=O)c3ccc(C)s3)CC2)n1`, the figure is -24.3%. Regarding `Cc1cc(C)n(CC2CCCN2C(=O)Cc2c(C)nc(C)[nH]c2=O)n1` (configuration not stated), the cytotoxicity at 10 µM is -12.8%. As for `CCc1nc(C)c(C(=O)NCCNc2ncccc2C#N)s1`, the figure is -8.54%. As for `NC(=O)c1cc(C2CCCN(C(=O)CCc3cscn3)C2)n[nH]1` (configuration not stated), the figure is -7.59%; as for `c1ccc(-n2ncc(CNC3CCc4ncnn4C3)n2)cc1` (configuration not stated), -3.38%; as for `Cc1ccccc1OCCC(=O)N1CCCC(n2cncn2)C1` (configuration not stated), -17.6%. In the case of `CCn1ccnc1CNCC1CCN(CC(O)c2ccccc2)CC1` (configuration not stated), the cytotoxicity at 10 µM was -12.8%. The value for `Cc1cnc(CN2CCOC(CNc3cccnn3)C2)cn1` (configuration not stated) was -5.15%. As for `CCc1nc(C2CCCN2C(=O)c2ccc3c(c2)nnn3CC)no1` (configuration not stated), the figure is 4.5%. The value for `O=C(NCc1nnc2n1CCCC2)N1CCc2ccccc2C1` was 4.79%. `CCN1CCN(C2CCN(Cc3nnc(C(C)(C)C)o3)CC2)C1=O`: the cytotoxicity at 10 µM came out at 3.8%.

Consider `CC(OCC(F)(F)F)C(=O)NCc1ccc(-n2cncn2)nc1` (configuration not stated), for which the cytotoxicity at 10 µM was -2.55%. The value for `O=C1CCC2(CCC(NCc3ccoc3)CC2)N1` (configuration not stated) was 1.14%; that for `COc1ccc(CN2C[C@@H]3CCCO[C@@H]3[C@H](NS(C)(=O)=O)C2)cc1` was -2.83%; that for `c1cc(CN2CC[C@H]3CO[C@H](CN4CCOCC4)[C@H]3C2)cs1` was 4.91%. As for `COc1ccc(CCNCc2c(C)nn(C)c2N(C)C)cc1OC`, the figure is -11.3%; as for `COCC(=O)N1CCc2ccc(=O)n(Cc3csc(C)n3)c2CC1`, 8.19%; as for `Cn1cc(C(=O)N2CC[C@@H]3[C@@H]2CCN3c2ncc(F)cn2)cn1`, 13.8%.

For the molecule `Cc1ccsc1C(=O)N1C[C@@H]2CN(Cc3ccoc3)CCO[C@@H]2C1`, the cytotoxicity at 10 µM was -1.19%.

On to `CC(=O)N1CCCC1c1nnn2cc(Nc3ccccc3)ccc12` (configuration not stated), for which the cytotoxicity at 10 µM amounted to 12.2%.

Turning to `CC(C)CCN1CCc2[nH]nc(C(=O)N3CCCC3C)c2C1` (configuration not stated), the cytotoxicity at 10 µM amounted to 4.32%. For `O=C(CCc1ccccc1)NC1CCC2(CCC(=O)N2)CC1` (configuration not stated), the cytotoxicity at 10 µM was 1.35%.

The values above are taken from ChEMBL document CHEMBL4513216, “Probing the Open Global Health Chemical Diversity Library for Multistage-Active Starting Points for Next-Generation Antimalarials” (ACS Infect Dis, 2020).
